No end group written: not given here.
Legend:
[1] = Pre‐clinical toxicology study; type: in vivo, mouse, rat and monkey
[2] = system: subintestinal vein vessels (SIV) of zebrafish; assay: Transgenic zebrafish embryo angiogenesis assay; type: in vivo; conditions: doses of the angiogenesis test
[3] = previous studies; cited from earlier work
HUVEC = assay: Fluorescence visualization for entry of peptides; type: cell-based, human; conditions: 25 μg/mL FITC‐conjugated peptide, 3 h, fixed, DAPI
Outline: (§1)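 Test peptide FITC-conjugated, or FITC-TAT cell-penetrating peptide, each at 25 μg/mL, applied for 3 h. HUVEC were isolated in-house. BGC-823, PG and HT-29 were grown in RPMI-1640 with 10% FBS at 37°C in 5% CO2. Cells were then fixed in 4% paraformaldehyde, permeabilized with 0.1% NP-40 in PBS, nuclei stained with DAPI (5 ng/mL), washed three times in PBS, and imaged by confocal microscopy.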

[4] = system: cancer cells (BGC‐823, PG and HT‐29); assay: Fluorescence visualization for entry of peptides; type: cell-based, human; conditions: BGC‐823, PG and HT‐29 cells, 25 μg/mL FITC‐conjugated peptide, 3 h, fixed, DAPI
Outline: as §1

Compound: DSGEGDFLAEGGGVR [fibrinostatin]
- side effects in toxicology study ([1]; pre‐clinical animal models, GLP standards, data not shown): no observable side effects
- margin of safety ([1]; single‐dose acute toxicity testing and repeated‐dose chronic toxicity study in the mouse, rat and monkey): wide margin of safety
- toxicity to zebrafish [2]: no tocixity

Compound: ADSGEGDFLAEGGGVRGPRVVERH [alphastatin]
- anti‐angiogenesis activity of synthetic peptide [3]: showed anti‐angiogenesis activity

Compound: ADSGEGDFLAEGGGVR [FpA]
- anti‐angiogenesis activity of synthetic peptide [3]: inactive

Compound: N=C(N)NCCC[C@H](NC(=O)CNC(=S)Nc1ccc2c(c1)C(=O)OC21c2ccc(O)cc2Oc2cc(O)ccc21)C(=O)N[C@@H](CCCCN)C(=O)N[C@@H](CCCCN)C(=O)N[C@@H](CCCNC(=N)N)C(=O)N[C@@H](CCCNC(=N)N)C(=O)N[C@@H](CCC(N)=O)C(=O)N[C@@H](CCCNC(=N)N)C(=O)N[C@@H](CCCNC(=N)N)C(=O)N[C@@H](CCCNC(=N)N)C(=O)NCC(=O)N[C@@H](Cc1ccc(O)cc1)C(=O)O [FITC‐labeled TAT peptide]
- entry into cells (confocal fluorescence) (HUVEC): entered
- entry into cells (confocal fluorescence) [4]: entered

From publication PMC4714678 (Cancer Science, 2015)
